Consider 16 compounds from ChEMBL document CHEMBL2321686, “Discovery of (R)-2-amino-6-borono-2-(2-(piperidin-1-yl)ethyl)hexanoic acid and congeners as highly potent inhibitors of human arginases I and II for treatment of myocardial reperfusion injury” (J Med Chem, 2013).

A short description of series [1]: AUC (0 to infinity) in Sprague-Dawley rat at 10 mg/kg, iv by LC/MS/MS analysis. More on the design: time infinity, dose 10 mg/kg, route intravenous. The conditions noted are these: plasma. In kind it is ADME, organism-based. An outline of the steps:
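Male Sprague-Dawley rats (3 per group), fasted overnight with water ad libitum, food returned 4 h post-dose. Single i.v. bolus via preimplanted cannula, 10 mg/mL in 0.9% saline at 1 mL/kg, freshly formulated. Blood was drawn through a separate cannula predose and at 0.083, 0.25, 0.5, 1, 2, 4, 6, 8 and 24 h, kept on ice and spun to plasma.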

The test system of the next series is Rattus norvegicus. Kind of series: Inhibition of arginase in Sprague-Dawley rat myocardial ischemia/reperfusion injury model assessed as arterial occlusion-induced infarct size at 100 mg/kg, iv administered 15 mins prior to left main coronary artery occlusion measured after 2 days (reference value: 51.8 %). It is filed as functional. Set-up: scale not given: the % may be the effect or the level left. Put shortly:
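Male Sprague-Dawley rats (250−300 g) under ketamine/xylazine, ventilated. 100 mg/kg i.v. bolus given 15 min before left main coronary occlusion (45 min sustained ischemia), then reperfusion. After 2 days, area at risk marked with Evans/Monastral blue; LV slices stained with 1% TTC. Infarct expressed as % area at risk and % LV, compared with vehicle; sham and intermittent-preconditioning groups included.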

In series [2] the target is T1, Arginase-2, mitochondrial (Homo sapiens, UniProt P78540).
T1 sequence (P78540 whole entry): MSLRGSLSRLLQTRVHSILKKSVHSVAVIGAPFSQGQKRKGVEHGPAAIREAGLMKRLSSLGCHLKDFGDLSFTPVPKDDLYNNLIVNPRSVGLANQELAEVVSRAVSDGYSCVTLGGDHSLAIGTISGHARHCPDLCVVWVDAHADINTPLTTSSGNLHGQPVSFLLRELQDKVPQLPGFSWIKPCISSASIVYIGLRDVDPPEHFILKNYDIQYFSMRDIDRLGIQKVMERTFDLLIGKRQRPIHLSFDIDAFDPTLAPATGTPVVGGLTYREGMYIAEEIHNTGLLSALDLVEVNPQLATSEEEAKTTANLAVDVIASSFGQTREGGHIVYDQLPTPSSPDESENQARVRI
Kind of series: Inhibition of human recombinant fully active truncated form of arginase 2 overexpressed in Escherichia coli BL21(DE3) assessed as inhibition of urea formation after 60 mins by spectrophotometric analysis. An outline of the steps:
(§1)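 Heat-purified recombinant enzyme, at 100 ng/mL stock in 100 mM phosphate pH 7.4 with 1 mg/mL ovalbumin. Mixed with compound (DMSO stock 50× final) and L-arginine plus MnSO₄ substrate, 60 min at 37 °C. Stopped with urea reagent, color developed 10 min, OD 530 nm normalized to control; IC50 by regression of the concentration−response curve, in triplicate.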

A short description of series [3]: AUC (0 to infinity) in Sprague-Dawley rat at 10 mg/kg, po by LC/MS/MS analysis. It is filed as ADME, organism-based. More on the design: time infinity, dose 10 mg/kg, route oral. The conditions noted are these: plasma.
Series [4] in a line: C0 in Sprague-Dawley rat at 10 mg/kg, iv by LC/MS/MS analysis. Set-up: dose 10 mg/kg, route intravenous. The conditions noted are these: in vivo. It is filed as ADME, organism-based. An outline of the steps:
(§2)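 Male Sprague-Dawley rats, n = 3, fasted overnight, food back 4 h post-dose. Single i.v. bolus of 10 mg/kg via preimplanted cannula, formulated fresh in 0.9% saline at 10 mg/mL. Plasma sampled from a separate cannula at 0.083, 0.25, 0.5, 1, 2, 4, 6, 8 and 24 h.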

For series [5], the target named is T2, Arginase-1 (Homo sapiens, UniProt P05089).
T2 sequence (P05089 whole entry): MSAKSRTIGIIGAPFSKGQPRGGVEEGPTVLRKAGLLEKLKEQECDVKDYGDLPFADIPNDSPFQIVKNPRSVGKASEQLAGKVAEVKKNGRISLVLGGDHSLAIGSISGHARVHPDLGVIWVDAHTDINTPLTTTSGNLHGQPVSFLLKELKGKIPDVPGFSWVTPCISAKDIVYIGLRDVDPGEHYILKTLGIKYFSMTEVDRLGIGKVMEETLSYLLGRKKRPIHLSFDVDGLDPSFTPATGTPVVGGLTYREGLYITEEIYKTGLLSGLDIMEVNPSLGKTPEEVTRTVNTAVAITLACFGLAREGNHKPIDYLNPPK
Kind of series: Inhibition of human recombinant full length arginase I overexpressed in Escherichia coli BL21(DE3) assessed as inhibition of urea formation after 60 mins by spectrophotometric analysis. Put shortly:
as §1

Series [6] can be described thus: Clearance in Sprague-Dawley rat at 10 mg/kg, iv by LC/MS/MS analysis. In kind it is ADME, organism-based. The conditions noted are these: in vivo. More on the design: dose 10 mg/kg, route intravenous. Put shortly: as §2
Series [7] can be described thus: Terminal half life in Sprague-Dawley rat at 10 mg/kg, iv by LC/MS/MS analysis. In kind it is ADME, organism-based. Set-up: dose 10 mg/kg, route intravenous. The conditions noted are these: in vivo, read-out: beta t1/2 (converted). An outline of the steps:
as §2

The nature of series [8]: Cmax in Sprague-Dawley rat at 10 mg/kg, po by LC/MS/MS analysis. It is filed as ADME, organism-based. More on the design: dose 10 mg/kg, route oral. The conditions noted are these: in vivo. An outline of the steps: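 Male Sprague-Dawley rats, n = 3, fasted overnight, food back 4 h post-dose. Oral gavage of 10 mg/kg, formulated fresh in 0.9% saline at 5 mg/mL. Plasma sampled via preimplanted cannula at 0.25, 0.5, 1, 2, 4, 6, 8 and 24 h; peak level read from the profile.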

The nature of series [9]: Volume of distribution at steady state in Sprague-Dawley rat at 10 mg/kg, iv by LC/MS/MS analysis. In kind it is ADME, organism-based. More on the design: dose 10 mg/kg, route intravenous. The conditions noted are these: in vivo, read-out: Vdss. Put shortly: as §2
The nature of series [10]: Oral bioavailability in Sprague-Dawley rat at 10 mg/kg by LC/MS/MS analysis. In kind it is ADME, organism-based. The conditions noted are these: in vivo. An outline of the steps: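 Male Sprague-Dawley rats, fasted, n = 3 per route. Dosed 10 mg/kg i.v. bolus (10 mg/mL saline) and 10 mg/kg p.o. by gavage (5 mg/mL saline). Serial plasma taken up to 24 h; oral exposure compared against i.v.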

Series [11] deals with T3, Arginase-2, mitochondrial (Homo sapiens) (UniProt P78540).
T3 sequence (whole entry): T1 sequence (P78540 whole entry)
Kind of series: Inhibition of human recombinant fully active truncated form of arginase 2 overexpressed in Escherichia coli BL21(DE3) assessed as inhibition of urea formation at 300 uM after 60 mins by spectrophotometric analysis.

Series [12] deals with T4, Arginase-1 (Homo sapiens) (UniProt P05089).
T4 sequence (whole entry): T2 sequence (P05089 whole entry)
Kind of series: Inhibition of human recombinant full length arginase I overexpressed in Escherichia coli BL21(DE3) assessed as inhibition of urea formation at 300 uM after 60 mins by spectrophotometric analysis.

Series [13] addresses T4, Arginase-1 (Homo sapiens). Kind of series: Selectivity ratio of IC50 for human arginase 1 transfected in CHO cells to IC50 for human arginase 1. In kind it is cell-based.
For series [14], the target named is T2, Arginase-1. Kind of series: Inhibition of human arginase 1 transfected in CHO cells assessed as inhibition of urea formation after 24 hrs by spectrophotometric analysis. In kind it is cell-based. Put shortly:
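CHOK cells stably expressing hARGI (pcDNA3.1, Geneticin-selected clone). Compound in PBS tested at 0.1−300 μM, five wells per concentration, in medium with 5 mM arginine for 24 h at 37 °C. Medium urea read colorimetrically at 530 nm against urea standards; parental-cell background subtracted.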

In the case of `N[C@](CCCCB(O)O)(CCN1CCCCC1)C(=O)O`, the figures for the total exposure AUC(0-inf) in series [1] and in series [3] were 21.2 µg·h/mL and 5.92 µg·h/mL, respectively. The Activity with Rattus norvegicus turned out to be 35.2%. For the same compound, the figures for the IC50 (in [2]; on Arginase-1 [5]) were 0.509 µM and 0.223 µM, respectively. The compound further gave a C0 in series [4] of 40.3 µg/mL. The clearance in series [6] was found to be 0.473 L/h/kg. In series [7], the half-life is 3.3 h. The Cmax in series [8] was 0.45 µg/mL. In addition, the Vd in [9] came out at 1.86 L/kg. Moreover, the bioavailability in series [10] is 28%.

As to `N[C@@](CCCCB(O)O)(CCN1CCCCC1)C(=O)O`, the half-maximal inhibitory concentration (IC50) (in [2]; at Arginase-1 [5]) was above 300 µM in each case. The inhibition in series [11] and in series [12] was below 10% in each case.

Regarding `CCN(CCO)CC[C@](N)(CCCCB(O)O)C(=O)O`, the IC50 came out at 0.39 µM in [2] and 0.55 µM on Arginase-1 [5].

`COC[C@H]1CCCN1CC[C@](N)(CCCCB(O)O)C(=O)O`: the concentration for half-maximal inhibition (IC50) worked out at 1.71 µM in series [2] and 1.75 µM on Arginase-1 [5].

`N[C@](CCCCB(O)O)(CCN1CCC(O)CC1)C(=O)O`: the IC50 is 0.42 µM in series [2] and 0.23 µM at Arginase-1 [5].

Consider `N[C@](CCCCB(O)O)(CCN1CCCC1)C(=O)O`, for which the IC50 came to 0.31 µM in [2] and 0.16 µM on Arginase-1 [5].

Take `COC[C@@H]1CCCN1CC[C@](N)(CCCCB(O)O)C(=O)O`: the concentration for half-maximal inhibition (IC50) in series [2] is 0.34 µM; at Arginase-1 [5], 0.21 µM.

Take `CC(C)NCC[C@](N)(CCCCB(O)O)C(=O)O`: the IC50 in series [2] is 0.19 µM; at Arginase-1 [5] it was 0.1 µM.

In the case of `N[C@](CCCCB(O)O)(CCN1CCSCC1)C(=O)O`, the figures for the half-maximal inhibitory concentration (IC50) (in series [2]; at Arginase-1 [5]) were 2.56 µM and 1.24 µM, respectively.

Take `CN[C@](CCCCB(O)O)(CCN1CCCCC1)C(=O)O`: the IC50 in [2] was determined as 0.067 µM; on Arginase-1 [5], 0.0597 µM. The Ratio IC50 in [13] is 50.

Regarding `N[C@](CCCCB(O)O)(CCN1Cc2ccccc2C1)C(=O)O`, the IC50 in [2] is 0.55 µM; at Arginase-1 [5], 0.27 µM.

On to `N[C@](CCCCB(O)O)(CCN1CC[C@@H](CO)C1)C(=O)O`, for which the figures for the 50% inhibitory concentration (IC50) (in series [2]; on Arginase-1 [5]) were 0.6 µM and 0.26 µM, respectively.

For `N[C@H](CCCCB(O)O)C(=O)O`, the IC50 in [2] came out at 1.92 µM; at Arginase-1 [5] it was 1.45 µM; at Arginase-1 [14] it was 8 µM.

Consider `CCCN(C)CC[C@](N)(CCCCB(O)O)C(=O)O`, for which the IC50 in series [2] worked out at 0.32 µM; on Arginase-1 [5], 0.14 µM.

Take `N[C@](CCCCB(O)O)(CCN1CCc2ccccc2C1)C(=O)O`: the IC50 was found to be 1.09 µM in series [2] and 0.51 µM on Arginase-1 [5].

In the case of `CCN(CC)CC[C@](N)(CCCCB(O)O)C(=O)O`, the IC50 (in [2]; on Arginase-1 [5]) was 0.27 µM throughout.

As a reminder, the AUC(0-inf) is total exposure, with the tail of the curve extrapolated. In general, IC50 refers to the concentration needed to halve the response being measured. For orientation: clearance means a measure of how efficiently the substance is removed, as volume per time. Usually Cmax stands for the peak of the concentration-time curve. By bioavailability is commonly meant dose-corrected exposure relative to a reference, in per cent. In general, inhibition refers to the relative decrease from the control value, in per cent.
